This note sets out measurements from ChEMBL document CHEMBL1772968, “Comparing micellar, hemolytic, and antibacterial properties of di- and tricarboxyl dendritic amphiphiles” (Bioorg Med Chem, 2011).

As usually defined, the MIC is the smallest concentration in the dilution series that meets the test's criterion for growth inhibition. A high value points to a less susceptible organism. Usually EC10 stands for the concentration needed for an effect of 10%.

≈ marks a conversion by molar mass, not a printed value.

Series [1] concerns Staphylococcus aureus. The series is described as follows: Antibacterial activity against methicillin-resistant Staphylococcus aureus 34380 by broth microdilution method. The series is classed as functional. Summed up: (§1)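 MIC (defined as MIC99) determined by broth microdilution in 0.1-strength brain heart infusion broth. Cultures were diluted in growth medium to an inoculum of about 10^5 CFU/mL. Stocks of the amphiphiles were made in aqueous triethanolamine (5% w/v). Vancomycin stock was 500 mg/L in sterile water. Measurements were done in duplicate. Lines 1-6 are recent patient MRSA isolates.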
On the technique in general: Dilution methods test growth across graded concentrations, often in twofold steps.

Series [2] deals with Staphylococcus aureus. Description: Antibacterial activity against methicillin-resistant Staphylococcus aureus 36361 by broth microdilution method. The series is classed as functional. Summed up:
as §1

For series [3], the system named is Staphylococcus aureus. The series is described as follows: Antibacterial activity against methicillin-resistant Staphylococcus aureus 34864 by broth microdilution method. The series is classed as functional. The procedure, abridged:
as §1

In series [4] the test system is Staphylococcus aureus. Description: Antibacterial activity against methicillin-resistant Staphylococcus aureus 53016 by broth microdilution method. In kind it is functional. The procedure, abridged: as §1
Series [5] can be described thus: Critical micelle concentration of the compound in full-strength brain heart infusion broth by dye-covered glass-bead release. The following applies: pH 7.4.
For series [6], the system named is Staphylococcus aureus. Description: Antibacterial activity against Staphylococcus aureus ATCC 6358 by broth microdilution method. The series is classed as functional. Summed up: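 Log-phase cultures diluted and tested by broth microdilution in 0.1-strength brain heart infusion broth at about 10^5 CFU/mL inoculum. Amphiphile stocks were 12,500 µg/mL in 5% w/v aqueous triethanolamine. MIC was taken as MIC99 and run in duplicate.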

For series [7], the system named is Staphylococcus aureus. Description: Antibacterial activity against methicillin-resistant Staphylococcus aureus 523000 by broth microdilution method. The series is classed as functional. The procedure, abridged:
as §1

For series [8], the system named is Staphylococcus aureus. The series is described as follows: Antibacterial activity against methicillin-resistant Staphylococcus aureus 522870 by broth microdilution method. The series is classed as functional. The procedure, abridged: as §1
A short description of series [9]: Cytotoxicity in sheep RBC assessed as hemolysis after 15 mins by microplate reader. In kind it is cell-based, Ovis aries. The settings on record: erythrocyte, 0.25 h. Summed up:
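Washed defibrinated sheep red cells (1.1 × 10^7 cells/mL) in PBS pH 7.4, or in full-strength BHIB, were mixed 1:1 with compound diluted from 5% triethanolamine stock. Incubation was 15 min at 37 °C, then cells were pelleted at 5000g for 20 min. Supernatant A540 was read against 0.1% Triton X-100 (complete lysis). EC10 was the lowest concentration giving 10% lysis, in duplicate.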

For series [10], the system named is Staphylococcus aureus. Description: Antibacterial activity against methicillin-resistant Staphylococcus aureus ATCC 43330 by broth microdilution method. The series is classed as functional. Summed up: as §1
The test system of series [11] is Staphylococcus aureus. Description: Antibacterial activity against Staphylococcus aureus by broth microdilution method. In kind it is functional.
Series [12] concerns Staphylococcus aureus. The series is described as follows: Antibacterial activity against methicillin-resistant Staphylococcus aureus by broth microdilution method. In kind it is functional.

For the compound `CCCCCCCCCCCCCCCCCCCCC(=O)NC(CCC(=O)O)(CCC(=O)O)CCC(=O)O`, the MIC was found to be 28 µg/mL (≈ 50.4 µM) in series [1]; 57 µg/mL (≈ 103 µM) in [2]; 23 µg/mL (≈ 41.4 µM) in series [3]; 28 µg/mL (≈ 50.4 µM) in [4]; 54 µg/mL (≈ 97.2 µM) in series [6]; 28 µg/mL (≈ 50.4 µM) in [7]. Besides, the MIC in series [8] was 57 µg/mL (≈ 103 µM); in [10] it was 45 µg/mL (≈ 81 µM). Besides, in [5], the CMC is 18 µg/mL. Moreover, in series [9], the EC10 worked out at 31 µg/mL.
For `CCCCCCCCCCCCCCCCCCCCCCC(=O)NC(CCC(=O)O)(CCC(=O)O)CCC(=O)O`, the minimal inhibitory concentration (MIC) in series [1] was 7 µg/mL (≈ 12 µM); in series [2] it was 14 µg/mL (≈ 24 µM); in series [3], 7 µg/mL (≈ 12 µM); in [4], 7 µg/mL (≈ 12 µM); in series [6], 54 µg/mL (≈ 92.5 µM); in [7], 14 µg/mL (≈ 24 µM). Moreover, the values for the MIC in series [8] and in series [10] were 14 µg/mL (≈ 24 µM) and 4.5 µg/mL (≈ 7.71 µM), respectively. Besides, the CMC in series [5] amounted to 18 µg/mL. Also, the EC10 in series [9] was 31 µg/mL.
Turning to `CCCCCCCCCCCCCCCCCCCCCOC(=O)NC(CCC(=O)O)(CCC(=O)O)CCC(=O)O`, the MIC in [1] is 5.3 µg/mL (≈ 9.05 µM); in [2], 14 µg/mL (≈ 23.9 µM); in [3], 7 µg/mL (≈ 11.9 µM); in series [4], 7 µg/mL (≈ 11.9 µM); in [6], 27 µg/mL (≈ 46.1 µM); in [7] it was 7 µg/mL (≈ 11.9 µM). Also, the MIC in series [8] stood at 7 µg/mL (≈ 11.9 µM); in [10], 4.5 µg/mL (≈ 7.68 µM). Moreover, in [5], the CMC was 18 µg/mL. The concentration for an effect of 10% (EC10) in [9] turned out to be 31 µg/mL.
Regarding `CCCCCCCCCCCCCCCCCCCCCCCOC(=O)NC(CCC(=O)O)(CCC(=O)O)CCC(=O)O`, the MIC in series [1] is 5.3 µg/mL (≈ 8.63 µM); in series [2], 14 µg/mL (≈ 22.8 µM); in series [3], 3.6 µg/mL (≈ 5.86 µM); in [4] it was 3.6 µg/mL (≈ 5.86 µM); in series [6] it was 23 µg/mL (≈ 37.5 µM); in series [7], 7 µg/mL (≈ 11.4 µM). In addition, the results for the MIC in [8] and in series [10] were 11 µg/mL (≈ 17.9 µM) and 4.5 µg/mL (≈ 7.33 µM), respectively. The CMC in series [5] was determined as 18 µg/mL. Further, the EC10 in series [9] was 63 µg/mL.
`CCCCCCCCCCCCCCCCCCCCCNC(=O)NC(CCC(=O)O)(CCC(=O)O)CCC(=O)O`: the MIC in [1] is 7 µg/mL (≈ 12 µM); in series [2], 28 µg/mL (≈ 47.9 µM); in series [3], 11 µg/mL (≈ 18.8 µM); in series [4], 11 µg/mL (≈ 18.8 µM); in series [6], 54 µg/mL (≈ 92.3 µM); in series [7], 7 µg/mL (≈ 12 µM). In addition, the MIC in series [8] is 14 µg/mL (≈ 23.9 µM); in [10] it was 4.5 µg/mL (≈ 7.69 µM). The same compound yielded a CMC in series [5] of 9 µg/mL. Moreover, the EC10 in [9] was found to be 31 µg/mL.
As to `CCCCCCCCCCCCCCCCCCCCCCCNC(=O)NC(CCC(=O)O)(CCC(=O)O)CCC(=O)O`, the MIC turned out to be 11 µg/mL (≈ 17.9 µM) in series [1]; 43 µg/mL (≈ 70.2 µM) in [2]; 11 µg/mL (≈ 17.9 µM) in series [3]; 7 µg/mL (≈ 11.4 µM) in series [4]; 54 µg/mL (≈ 88.1 µM) in [6]; 14 µg/mL (≈ 22.8 µM) in [7]. In addition, the MIC stood at 14 µg/mL (≈ 22.8 µM) in [8] and 6.8 µg/mL (≈ 11.1 µM) in series [10]. Moreover, the concentration for an effect of 10% (EC10) in [9] came to 31 µg/mL.
Turning to `CCCCCCCCCCCCCCCCCCCCC(=O)NC(C)(CCC(=O)O)CCC(=O)O`, the minimal inhibitory concentration (MIC) worked out at 3.6 µg/mL (≈ 7.23 µM) in [1]; 3.6 µg/mL (≈ 7.23 µM) in [2]; 3.6 µg/mL (≈ 7.23 µM) in series [3]; 3.6 µg/mL (≈ 7.23 µM) in series [4]; 2.2 µg/mL (≈ 4.42 µM) in series [6]; 3.6 µg/mL (≈ 7.23 µM) in [7]. Moreover, the MIC in series [8] was 5.3 µg/mL (≈ 10.6 µM); in series [10], 2.2 µg/mL (≈ 4.42 µM). Besides, the CMC in series [5] came out at 9 µg/mL. Besides, the EC10 in series [9] was determined as 7.8 µg/mL.
As to `CCCCCCCCCCCCCCCCCCCCCCC(=O)NC(C)(CCC(=O)O)CCC(=O)O`, the MIC in series [1] is 3.6 µg/mL (≈ 6.85 µM); in series [2], 3.6 µg/mL (≈ 6.85 µM); in series [3] it was 3.6 µg/mL (≈ 6.85 µM); in series [4], 3.6 µg/mL (≈ 6.85 µM); in series [6] it was 2.2 µg/mL (≈ 4.18 µM); in series [7] it was 3.6 µg/mL (≈ 6.85 µM). Also, the MIC in series [8] came to 3.6 µg/mL (≈ 6.85 µM); in series [10] it was 1.7 µg/mL (≈ 3.23 µM). Further, the CMC in series [5] was 9 µg/mL. Further, the EC10 in [9] was determined as 7.8 µg/mL.
For `CCCCCCCCCCCCCCCCCCCOC(=O)NC(C)(CCC(=O)O)CCC(=O)O`, the MIC in series [1] came out at 2.2 µg/mL (≈ 4.4 µM); in series [2] it was 2.2 µg/mL (≈ 4.4 µM); in series [3] it was 2.2 µg/mL (≈ 4.4 µM); in series [4], 2.2 µg/mL (≈ 4.4 µM); in series [6], 2.2 µg/mL (≈ 4.4 µM); in series [7], 1.7 µg/mL (≈ 3.4 µM). For the same compound, in series [10], the minimum inhibitory concentration (MIC) was 2.2 µg/mL (≈ 4.4 µM). Also, in series [5], the CMC turned out to be 9 µg/mL. The EC10 in [9] came out at 16 µg/mL.
`CCCCCCCCCCCCCCCCCCCCCOC(=O)NC(C)(CCC(=O)O)CCC(=O)O`: the MIC in [1] is 4.5 µg/mL (≈ 8.53 µM); in series [2], 2.2 µg/mL (≈ 4.17 µM); in [3], 4.5 µg/mL (≈ 8.53 µM); in series [4], 3.4 µg/mL (≈ 6.44 µM); in series [6], 3.4 µg/mL (≈ 6.44 µM); in series [7], 3.4 µg/mL (≈ 6.44 µM). Further, 2.2 µg/mL (≈ 4.17 µM) was the least that counted as inhibitory in [10] (MIC). In [5], this compound had a CMC of 9 µg/mL. Also, the EC10 in [9] was found to be 16 µg/mL.
As for `CCCCCCCCCC(=O)O` [DECANOIC ACID], the values for the minimum inhibitory concentration (MIC) in series [11] and in series [12] were 250 µg/mL (≈ 1450 µM) and greater than 250 µg/mL, respectively.
For `CCCCCCCCCCCC(=O)O` [DODECANOATE], in that order: 250 µg/mL (≈ 1250 µM) and greater than 250 µg/mL.
On the same counts, the results for `CCCCCCCCCCCCCC(=O)O` [MYRISTIC ACID] are 250 µg/mL (≈ 1090 µM) and 250 µg/mL (≈ 1090 µM).
Consider `CCCCCCCCCCCCCCCC(=O)O` [PALMITIC ACID], for which the values for the MIC in series [11] and in [12] were greater than 250 µg/mL and 250 µg/mL (≈ 975 µM), respectively.
Compound `CCCCCCCCCCCCCCCCCC(=O)O` [STEARIC ACID] displayed an MIC in [11] greater than 250 µg/mL.
As for `CN[C@H](CC(C)C)C(=O)N[C@H]1C(=O)N[C@@H](CC(N)=O)C(=O)N[C@H]2C(=O)N[C@H]3C(=O)N[C@H](C(=O)N[C@H](C(=O)O)c4cc(O)cc(O)c4-c4cc3ccc4O)[C@H](O)c3ccc(c(Cl)c3)Oc3cc2cc(c3O[C@@H]2O[C@H](CO)[C@@H](O)[C@H](O)[C@H]2O[C@H]2C[C@](C)(N)[C@H](O)[C@H](C)O2)Oc2ccc(cc2Cl)[C@H]1O` [VANCOMYCIN], the MIC came to 0.75 µg/mL (≈ 0.518 µM) in series [2]; 0.38 µg/mL (≈ 0.262 µM) in series [3]; 0.38 µg/mL (≈ 0.262 µM) in series [4]; 0.25 µg/mL (≈ 0.173 µM) in series [6]; 0.25 µg/mL (≈ 0.173 µM) in series [8]; 0.25 µg/mL (≈ 0.173 µM) in [10].
